Laboratory results published in ChEMBL document CHEMBL1144689, “Antileukemic activity of genistein, a major isoflavone present in soy products” (J Nat Prod, 2008).
Active and inactive are the calls of the source. The rule behind the calls is not given here.

Assays:
L1210 [1] = assay: Antileukemic activity against mouse L1210 cells at 2 uM after 24 hrs by clonogenic assay; type: functional
In short: (§1)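 Murine L1210 cells cultured in RPMI-1640 with 5% heat-inactivated FCS and 6 µM 2-mercaptoethanol. Log-phase cells at 2 × 10^4 cells/mL exposed to 1–20 µM for 12, 24 or 48 h, then drug removed by centrifugation. 100 cells plated in 0.45% soft agar with 10% serum. Colonies >50 cells counted at day 7. Result as % relative to untreated control. Triplicate, three repeats, mean ± SEM.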

L1210 [2] = assay: Antileukemic activity against mouse L1210 cells at 2 uM after 48 hrs by clonogenic assay; type: functional; in short: as §1
L1210 [3] = assay: Antileukemic activity against mouse L1210 cells at 5 uM after 12 hrs by clonogenic assay; type: functional; in short: as §1
L1210 [4] = assay: Antileukemic activity against mouse L1210 cells at 5 uM after 24 hrs by clonogenic assay; type: functional; in short: as §1
L1210 [5] = assay: Antileukemic activity against mouse L1210 cells at 5 uM after 48 hrs by clonogenic assay; type: functional; in short: as §1
L1210 [6] = assay: Antileukemic activity against mouse L1210 cells at 10 uM after 12 hrs by clonogenic assay; type: functional; in short: as §1
L1210 [7] = assay: Antileukemic activity against mouse L1210 cells at 10 uM after 24 hrs by clonogenic assay; type: functional; in short: as §1
L1210 [8] = assay: Antileukemic activity against mouse L1210 cells at 10 uM after 48 hrs by clonogenic assay; type: functional; in short: as §1
L1210 [9] = assay: Antileukemic activity against mouse L1210 cells at 20 uM after 12 hrs by clonogenic assay; type: functional; in short: as §1
L1210 [10] = assay: Antileukemic activity against mouse L1210 cells at 20 uM after 24 hrs by clonogenic assay; type: functional; in short: as §1
L1210 [11] = assay: Antileukemic activity against mouse L1210 cells at 20 uM after 48 hrs by clonogenic assay; type: functional; in short: as §1
L1210 [12] = assay: Growth inhibition of mouse L1210 cells after 24 hrs; type: functional
In short: (§2)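 For L1210 (RPMI-1640, 5% heat-inactivated FCS, 6 µM 2-mercaptoethanol), log-phase cultures at 2 × 10^4 cells/mL were given 1–20 µM for 12, 24 or 48 h. Coulter particle counter counts were expressed as % growth inhibition versus untreated control. IG50 was taken at 24 h. Triplicate, three repeats, mean ± SEM.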

L1210 [13] = assay: Antileukemic activity against mouse L1210 cells after 24 hrs by clonogenic assay; type: functional; conditions: L1210, 24 h, read-out: LC50 (the source's name)
In short: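 Murine L1210 grown in RPMI-1640 with 5% heat-inactivated FCS and 6 µM 2-mercaptoethanol. Log-phase cells at 2 × 10^4 cells/mL exposed to 1–20 µM for 24 h. Drug removed by centrifugation. 100 cells plated in 0.45% soft agar with 10% serum for 7 days, and colonies (>50 cells) counted. Loss is relative to untreated control. Triplicates, three experiments, mean ± SEM.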

HL-60 [14] = assay: Growth inhibition of human HL60 cells at 5 uM after 48 hrs; type: functional; conditions: HL-60, 48 h, read-out: GI
In short: (§3)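 Human leukemic cells (RPMI-1640, 10% heat-inactivated FBS), log phase, seeded at 2 × 10^4 cells/mL. Exposed to 1, 2, 5, 10 or 20 µM (DMSO stock). Cell number counted with a Coulter particle counter at 48 h. Growth inhibition as % of untreated control. IG50 is the concentration giving 50% inhibition. Triplicate, three repeats, mean ± SEM.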

MOLT-3 = assay: Growth inhibition of human MOLT3 cells at 2 uM after 48 hrs; type: functional; conditions: MOLT-3, 48 h, read-out: GI; in short: as §3
L1210 [15] = assay: Antileukemic activity against mouse L1210 cells at 1 uM after 24 hrs by clonogenic assay; type: functional; in short: as §1
L1210 [16] = assay: Growth inhibition of mouse L1210 cells at 20 uM after 24 hrs; type: functional; conditions: L1210, 24 h, read-out: GI; in short: as §2
L1210 [17] = assay: Growth inhibition of mouse L1210 cells at 20 uM after 48 hrs; type: functional; conditions: L1210, 48 h, read-out: GI; in short: as §2
[18] = Elimination half life in human plasma; type: ADME, organism-based
Plasma = assay: Drug concentration in human plasma; type: ADME, cell-free; conditions: read-out: Drug uptake
Raji = assay: Growth inhibition of human Raji cells at 5 uM after 48 hrs; type: functional; conditions: read-out: GI; in short: as §3
[19] = Growth inhibition of human KG1a cells at 5 uM after 48 hrs; type: functional; conditions: KG-1a; in short: as §3
HL-60 [20] = assay: Induction of p57KIP2 re-expression in human HL60 cellular RNA at 1 to 20 uM after 48 hrs by RT-PCR; type: functional, cell-based
In short: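 HL-60 cells treated 48 h with 1–20 µM. p57KIP2 transcript detected by RT-PCR against 18S rRNA reference, with cycles set in the exponential phase. Products resolved on 2% agarose with ethidium bromide staining. Repeated twice.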

L1210 [21] = assay: Induction of p15CDKN2B re-expression in mouse L1210 cells at 1 to 20 uM after 24 hrs by RT-PCR; type: functional, cell-based
In short: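 Murine L1210 cells exposed to 1–20 µM for 24 h. RNA analysed by RT-PCR for p15CDKN2B, with 18S rRNA as reference. Cycle number set within the exponential phase. Products run on 2% agarose and stained with ethidium bromide. Repeated twice.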

Mus musculus = organism: Mus musculus; assay: Toxicity in mouse L1210 cells transplanted CD2F1 mouse assessed as increase in survival time at 0.5% treated with diet for 10 days; type: organism-based; conditions: in vivo, po, 240 h
In short: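 Male CD2F1 mice, 24–28 g, n = 11 per group, on a 2016 diet with or without 0.5% supplement, adapted over 10 days. Then injected i.v. with 10^4 L1210 cells (0.1 mL), passaged weekly i.p. as ascites. Diet continued. Survival checked 2–3 times daily and increase in life span calculated. Toxicity assessed by body weight loss.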

[22] = Half life in CD2F1 mouse; type: ADME, organism-based; conditions: in vivo

O=c1c(-c2ccc(O)cc2)coc2cc(O)cc(O)c12 [GENISTEIN]
Activity (L1210 [1]): 13% | Activity (L1210 [2]): 8.9% | Activity (L1210 [3]): 44% | Activity (L1210 [4]): 16% | Activity (L1210 [5]): 32.9% | Activity (L1210 [6]): 94% | Activity (L1210 [7]): 63% | Activity (L1210 [8]): 81.1% | Activity (L1210 [9]): 100% | Activity (L1210 [10]): 97% | Activity (L1210 [11]): 99.7% | IG50 (L1210 [12]): 18.5 µM | CC50 (L1210 [13]): 6.5 µM | inhibition of growth at 5 µM (HL-60 [14]): > 10% | inhibition of growth at 2 µM (MOLT-3): > 10% | Activity (L1210 [15]): 6% | inhibition of growth at 20 µM (L1210 [16]): 66.7% | inhibition of growth at 20 µM (L1210 [17]): 93.1% | half-life [18]: 15 h | concentration (Plasma): 4 µM | inhibition of growth at 5 µM (Raji): > 10% | inhibition at 5 µM [19]: > 10% | Activity (HL-60 [20]): Active | Activity (L1210 [21]): Active | Survival (Mus musculus): 187 h | half-life [22]: < 0.25 h
